# Measurements reported in ChEMBL document CHEMBL1126841, “Synthesis and structure-activity relationships of 1-acyl-4-((2-methyl-3-pyridyl)cyanomethyl)piperazines as PAF antagonists” (J Med Chem, 1993).
# pIC50: −log10 of the molar value.
# How the values were obtained:
# [1] = target: Platelet-activating factor receptor (Mus musculus) (UniProt Q62035); assay: Dose required to inhibit PAF-induced mortality by 50% in mice; format: functional; details: Mus sp.
# Method in brief: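 Male Swiss mice (22-26 g), groups of 10; test compound given po (20 mL/kg), controls 1% Tween 80. 60 min later, C18-PAF 100 µg/kg plus propanolol 1 mg/kg injected into a lateral tail vein. Mortality scored 2 h after PAF; % inhibition vs controls. ID50 from linear regression of one curve, ≥4 points. Initial dose 3 mg/kg; further doses only if >50% inhibition.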
# [2] = target: Platelet-activating factor receptor (Rattus norvegicus) (UniProt P46002); assay: Intravenous dose required to reduce the arterial blood pressure caused by PAF by 50% in rats; format: functional
# Method in brief: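 Male Sprague-Dawley rats (180-220 g) under pentobarbital anesthesia (50 mg/kg ip); carotid blood pressure recorded. Compound in saline given iv (femoral vein) 3 min before PAF 0.5 µg/kg iv; controls got vehicle. % inhibition of hypotension vs controls. ID50 from linear regression of one curve, ≥4 doses, each the mean of ≥2 independent experiments.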
# [3] = Inhibition of PAF-induced platelet aggregation
# [4] = tested on: Mus musculus; assay: Tested for dose required to inhibit endotoxin-induced mortality by 50 % when administered intravenously in endotoxin-induced mortality (EIM) mice; format: functional; details: iv, read-out: ID50 (the source's name)
# Method in brief: (§1)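 Groups of 10 male Swiss mice (22-26 g) were dosed iv (saline vehicle) 5 min or po (1% Tween 80 vehicle) 30 min before tail-vein injection of E. coli 0111:B4 endotoxin, 20 mg/kg. Mortality was scored at 7 days versus vehicle controls. ID50 was obtained by linear regression of a single curve of at least four points.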
# [5] = tested on: Mus musculus; assay: Tested for dose required to inhibit endotoxin-induced mortality by 50 % when administered perorally in endotoxin-induced mortality (EIM) mice; format: functional; details: po, read-out: ID50 (the source's name); method in brief: as §1
# [6] = tested on: Mus musculus; assay: Tested for dose required to inhibit antigen-induced mortality by 50 % when administered intravenously in active anaphylactic shock (AAS) mice.; format: functional; details: iv, read-out: ID50 (the source's name)
# Method in brief: (§2)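 Male Swiss mice (30 g, groups of 10) were sensitized by ip injection of 1 mL saline containing 1 mg bovine serum albumin, then challenged with BSA. Compound was given iv 5 min or po 30 min before challenge. Survival was recorded 60 min after BSA. ID50 (dose inhibiting mortality by 50%) was obtained by linear regression of a single curve of at least four points.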
# [7] = tested on: Rattus norvegicus; assay: Tested for dose required to inhibit endotoxin-induced mortality by 50 % when administered intravenously in endotoxin-induced mortality (EIM) in rats; format: functional; details: iv, read-out: ID50 (the source's name)
# Method in brief: (§3)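 Groups of 10 male Sprague-Dawley rats (150-175 g) were dosed iv (saline vehicle) 5 min or po (1% Tween 80 vehicle) 30 min before tail-vein injection of E. coli 0127:B8 endotoxin, 5 mg/kg. Mortality was scored at 7 days versus vehicle controls. ID50 was obtained by linear regression of a single curve of at least four points.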
# [8] = tested on: Mus musculus; assay: Tested for dose required to inhibit antigen-induced mortality by 50 % when administered perorally in active anaphylactic shock (AAS) mice.; format: functional; details: po, read-out: ID50 (the source's name); method in brief: as §2
# [9] = tested on: Rattus norvegicus; assay: Tested for dose required to inhibit endotoxin-induced mortality by 50 % when administered perorally in endotoxin-induced mortality (EIM) in rats; format: functional; details: po, read-out: ID50 (the source's name); method in brief: as §3
# [10] = organism: Oryctolagus cuniculus; assay: In vitro inhibition of PAF-induced platelet aggregation in male rabbits
# [11] = tested on: Mus musculus; assay: Tested for dose required to inhibit antigen-induced mortality by 50 % when administered intravenously in active anaphylactic shock (AAS) mice; format: functional; details: iv, read-out: ID50 (the source's name); method in brief: as §2
# [12] = tested on: Rattus norvegicus; assay: Tested for dose required to inhibit endotoxin-induced mortality by 50 % when administered intravenously in endotoxin-induced mortality (EIM) rats; format: functional; details: iv, read-out: ID50 (the source's name); method in brief: as §3
# [13] = tested on: Rattus norvegicus; assay: Tested for dose required to inhibit endotoxin-induced mortality by 50 % when administered perorally in endotoxin-induced mortality (EIM) rats; format: functional; details: po, read-out: ID50 (the source's name); method in brief: as §3
# [14] = tested on: Mus musculus; assay: Tested for dose required to inhibit antigen-induced mortality by 50 % when administered perorally in active anaphylactic shock (AAS) mice; format: functional; details: po, read-out: ID50 (the source's name); method in brief: as §2
# Platelet-activating factor receptor (Mus musculus), sequence (Q62035 whole entry): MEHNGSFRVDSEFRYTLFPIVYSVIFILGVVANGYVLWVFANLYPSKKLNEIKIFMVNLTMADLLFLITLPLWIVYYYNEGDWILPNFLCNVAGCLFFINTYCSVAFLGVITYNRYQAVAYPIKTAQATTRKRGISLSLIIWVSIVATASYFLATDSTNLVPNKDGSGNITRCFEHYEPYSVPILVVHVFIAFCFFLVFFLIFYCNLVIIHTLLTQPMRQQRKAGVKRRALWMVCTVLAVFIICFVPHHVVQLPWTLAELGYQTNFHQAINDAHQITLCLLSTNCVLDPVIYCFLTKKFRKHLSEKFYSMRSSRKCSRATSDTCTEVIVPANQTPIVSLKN
# Platelet-activating factor receptor (Rattus norvegicus), sequence (P46002 whole entry): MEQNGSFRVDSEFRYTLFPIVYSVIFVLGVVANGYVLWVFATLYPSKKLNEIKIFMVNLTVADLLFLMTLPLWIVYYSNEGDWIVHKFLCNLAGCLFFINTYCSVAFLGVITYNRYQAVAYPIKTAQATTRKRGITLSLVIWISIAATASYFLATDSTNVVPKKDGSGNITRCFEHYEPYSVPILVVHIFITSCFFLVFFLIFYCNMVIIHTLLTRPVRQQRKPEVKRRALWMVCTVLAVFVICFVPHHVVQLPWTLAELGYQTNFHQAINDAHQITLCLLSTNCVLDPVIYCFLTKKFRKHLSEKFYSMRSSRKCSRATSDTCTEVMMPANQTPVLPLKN
Compound,ID50 [1] [mg/kg],ID50 [2] [mg/kg],further results
N#CC(c1cccnc1)N1CCN(C(=O)CNC(c2ccccc2)c2ccccc2)CC1 (stereo not drawn),5.9,0.023,pIC50 [3]: 8.04
Cc1ncccc1C(C#N)N1CCN(C(=O)CNC(c2ccccc2)c2ccccc2)CC1 (stereo not drawn),0.3,0.021,ED50 [4]: 1.4 mg/kg; ED50 [5]: 9 mg/kg; ED50 [6]: 0.51 mg/kg; ED50 [7]: 0.28 mg/kg; ED50 [8]: 2.7 mg/kg; ED50 [9]: 1.4 mg/kg
Cc1ncccc1C(C#N)N1CCN(C(=O)CC(NC(=O)c2cccnc2)c2ccccc2)CC1 (stereo not drawn),0.41,0.029,
CCOC(=O)NC(CC(=O)N1CCN(C(C#N)c2cccnc2C)CC1)c1ccccc1 (stereo not drawn),0.23,0.025,
N#CC(c1cccnc1)N1CCN(C(=O)CC(c2ccccc2)c2ccccc2)CC1 (stereo not drawn),,,pIC50 [3]: 7.70
N#CC(c1cccnc1)N1CCN(C(=O)CC(O)(c2ccccc2)c2ccccc2)CC1 (stereo not drawn),,,pIC50 [10]: 7.68
Cc1ncccc1C(C#N)N1CCN(C(=O)COC(c2ccccc2)c2ccccc2)CC1 (stereo not drawn),> 3,0.048,
Cc1ncccc1C(C#N)N1CCN(C(=O)CCNC(c2ccccc2)c2ccccc2)CC1 (stereo not drawn),0.62,0.044,
Cc1ncccc1C(C#N)N1CCN(C(=O)CC(NC(=O)Oc2ccccc2)c2ccccc2)CC1 (stereo not drawn),> 3,0.036,
Cc1ncccc1C(C#N)N1CCN(C(=O)CC(O)(c2ccccc2)C(F)(F)F)CC1 (stereo not drawn),0.44,0.013,
N#CC(c1cccnc1)N1CCN(C(=O)C=C(c2ccccc2)c2ccccc2)CC1 (stereo not drawn),,,pIC50 [10]: 8.00
Cc1ncccc1C(C#N)N1CCN(C(=O)CC(NCc2ccccc2)c2ccccc2)CC1 (stereo not drawn),1.2,0.035,
N#CC(c1cccnc1)N1CCN(C(=O)CCNC(c2ccccc2)c2ccccc2)CC1 (stereo not drawn),,,pIC50 [3]: 7.28
Cc1ncccc1C(C#N)N1CCN(C(=O)C=C(c2ccccc2)c2ccccc2)CC1 (stereo not drawn),2.2,0.038,
Cc1ncccc1C(C#N)N1CCN(C(=O)CNC(C)(c2ccccc2)c2ccccc2)CC1 (stereo not drawn),> 3,0.057,
Cc1ncccc1C(C#N)N1CCN(C(=O)CC(NC(=O)N2CCCC2)c2ccccc2)CC1 (stereo not drawn),0.97,0.055,
Cc1ncccc1C(C#N)N1CCN(C(=O)CC(c2ccccc2)N(C)Cc2ccccc2)CC1 (stereo not drawn),> 3,0.024,
Cc1ncccc1C(C#N)N1CCN(C(=O)CC(NC(=O)OCc2ccccc2)c2ccccc2)CC1 (stereo not drawn),> 3,0.018,
Cc1ncccc1C(C#N)N1CCN(C(=O)CC(C)c2ccccc2)CC1 (stereo not drawn),> 3,0.039,
Cc1ncccc1C(C#N)N1CCN(C(=O)CN(C=O)C(c2ccccc2)c2ccccc2)CC1 (stereo not drawn),1.5,0.016,
Cc1ncccc1C(C#N)N1CCN(C(=O)[C@H](CO)NC(c2ccccc2)c2ccccc2)CC1 (stereo partly drawn),2.4,0.02,
Cc1ncccc1C(C#N)N1CCN(C(=O)CC(O)(c2ccc(F)cc2)c2ccc(F)cc2)CC1 (stereo not drawn),> 3,0.051,
COC(=O)N(C)C(CC(=O)N1CCN(C(C#N)c2cccnc2C)CC1)c1ccccc1 (stereo not drawn),2,0.036,

Compound,ID50 [1] [mg/kg],ID50 [2] [mg/kg],further results
Cc1ncccc1C(C#N)N1CCN(C(=O)CCC(c2ccccc2)c2ccccc2)CC1 (stereo not drawn),> 3,0.028,
Cc1ncccc1C(C#N)N1CCN(C(=O)CC(NC(=O)c2cccnc2O)c2ccccc2)CC1 (stereo not drawn),> 3,0.12,
Cc1ncccc1C(C#N)N1CCN(C(=O)[C@H](C)NC(c2ccccc2)c2ccccc2)CC1 (stereo partly drawn),1.6,0.025,
COC(=O)NC(CC(=O)N1CCN(C(C#N)c2cccnc2C)CC1)c1ccccc1 (stereo not drawn),0.044,0.015,ED50 [4]: 1.7 mg/kg; ED50 [11]: 0.19 mg/kg; ED50 [5]: 7.5 mg/kg; ED50 [12]: 0.11 mg/kg; ED50 [13]: 1 mg/kg; ED50 [14]: 2.7 mg/kg
Cc1ncccc1C(C#N)N1CCN(C(=O)CC(c2ccccc2)N(Cc2ccccc2)Cc2ccccc2)CC1 (stereo not drawn),> 3,0.068,
Cc1ncccc1C(C#N)N1CCN(C(=O)CC(c2ccccc2)N2CCCS2(=O)=O)CC1 (stereo not drawn),> 3,0.048,
Cc1ncccc1C(C#N)N1CCN(C(=O)CC(Nc2ccccc2)c2ccccc2)CC1 (stereo not drawn),0.27,0.042,
Cc1ncccc1C(C#N)N1CCN(C(=O)CC(O)(c2ccccc2)c2cccnc2)CC1 (stereo not drawn),1,0.042,
Cc1ncccc1C(C#N)N1CCN(C(=O)/C=C(\c2ccccc2)C(F)(F)F)CC1 (stereo not drawn),> 3,0.12,
Cc1ncccc1C(C#N)N1CCN(C(=O)CSC(c2ccccc2)c2ccccc2)CC1 (stereo not drawn),> 3,0.058,
Cc1nnc2n1-c1sc(CCC(=O)N3CCOCC3)cc1C(c1ccccc1Cl)=NC2 [APAFANT],,,ED50 [4]: 1.7 mg/kg; ED50 [11]: 1.7 mg/kg; ED50 [5]: 13.2 mg/kg; ED50 [12]: 0.47 mg/kg; ED50 [13]: 1.4 mg/kg; ED50 [14]: 0.8 mg/kg
Cc1ncccc1C(C#N)N1CCN(C(=O)CC(c2ccccc2)c2ccccc2)CC1 (stereo not drawn),0.9,0.015,
Cc1ncccc1C(C#N)N1CCN(C(=O)CC(NC(=O)OCC(C)C)c2ccccc2)CC1 (stereo not drawn),> 3,0.017,
Cc1ncccc1C(C#N)N1CCN(C(=O)CC(NS(C)(=O)=O)c2ccccc2)CC1 (stereo not drawn),1,0.017,
Cc1ncccc1C(C#N)N1CCN(C(=O)CN(C(c2ccccc2)c2ccccc2)S(C)(=O)=O)CC1 (stereo not drawn),> 3,0.083,
Cc1ncccc1C(C#N)N1CCN(C(=O)CC(N)c2ccccc2)CC1 (stereo not drawn),> 3,0.92,
Cc1ncccc1C(C#N)N1CCN(C(=O)CC(c2ccccc2)N2CCOC2=O)CC1 (stereo not drawn),1,0.029,
CCOC(=O)C(CC(=O)N1CCN(C(C#N)c2cccnc2C)CC1)(c1ccccc1)c1ccccc1 (stereo not drawn),> 3,0.12,
Cc1ncccc1C(C#N)N1CCN(C(=O)CNC(c2ccc(F)cc2)c2ccc(F)cc2)CC1 (stereo not drawn),3,0.049,
COC(=O)NC(CC(=O)N1CCN(C(C#N)c2cccnc2C)CC1)c1ccc(C(F)(F)F)cc1 (stereo not drawn),1.6,0.014,
Cc1ncccc1C(C#N)N1CCN(C(=O)CC(NC(=O)c2ncccc2O)c2ccccc2)CC1 (stereo not drawn),3,0.036,
Cc1ncccc1C(C#N)N1CCN(C(=O)CC(NS(=O)(=O)c2ccccc2)c2ccccc2)CC1 (stereo not drawn),> 3,0.04,
